Assay results published in article PMC8210293 (Experimental and Therapeutic Medicine, 2021).

Legend:
Type in all cases: in vitro ADME
[1] = target: T1, recombinant human UGT1A3 (Homo sapiens, UniProt P35503); experiment: Inhibition of recombinant UGT1A3-catalyzed 4-MU glucuronidation; settings: for Ki: UGT1A3
T1 sequence (P35503 29-534): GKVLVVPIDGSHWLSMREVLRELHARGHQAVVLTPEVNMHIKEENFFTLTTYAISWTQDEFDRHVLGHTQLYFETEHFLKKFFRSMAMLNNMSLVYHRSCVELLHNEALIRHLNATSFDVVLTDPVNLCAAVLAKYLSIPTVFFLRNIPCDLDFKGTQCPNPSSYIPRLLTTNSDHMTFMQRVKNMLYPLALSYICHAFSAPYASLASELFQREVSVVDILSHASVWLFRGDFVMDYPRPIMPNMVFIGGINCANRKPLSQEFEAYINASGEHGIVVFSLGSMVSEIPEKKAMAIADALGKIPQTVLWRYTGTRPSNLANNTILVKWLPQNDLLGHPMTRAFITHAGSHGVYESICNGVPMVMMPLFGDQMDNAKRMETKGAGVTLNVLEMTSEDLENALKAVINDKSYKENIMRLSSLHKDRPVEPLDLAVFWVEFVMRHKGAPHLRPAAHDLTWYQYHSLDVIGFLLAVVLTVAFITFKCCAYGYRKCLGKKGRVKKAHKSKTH
Procedure, shortened: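 Insect-cell-expressed recombinant human UGT1A3 (0.05 mg/ml), 1,200 µM 4-MU, 5 mM UDPGA, 5 mM MgCl2, 50 mM Tris-HCl pH 7.4, DMSO <0.5%. Preincubated 5 min at 37 °C, UDPGA-initiated, run 120 min, quenched with cold methanol plus internal standard. 4-MU-G by LC-MS/MS MRM. Remaining activity vs blank at 50 µM. […] Ki from inhibition-model fits and Lineweaver-Burk/Dixon plots.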

[2] = target: T2, recombinant human UGT1A1 (Homo sapiens, UniProt P22309); experiment: Inhibition of recombinant UGT1A1-catalyzed 4-MU glucuronidation
T2 sequence (P22309 26-533): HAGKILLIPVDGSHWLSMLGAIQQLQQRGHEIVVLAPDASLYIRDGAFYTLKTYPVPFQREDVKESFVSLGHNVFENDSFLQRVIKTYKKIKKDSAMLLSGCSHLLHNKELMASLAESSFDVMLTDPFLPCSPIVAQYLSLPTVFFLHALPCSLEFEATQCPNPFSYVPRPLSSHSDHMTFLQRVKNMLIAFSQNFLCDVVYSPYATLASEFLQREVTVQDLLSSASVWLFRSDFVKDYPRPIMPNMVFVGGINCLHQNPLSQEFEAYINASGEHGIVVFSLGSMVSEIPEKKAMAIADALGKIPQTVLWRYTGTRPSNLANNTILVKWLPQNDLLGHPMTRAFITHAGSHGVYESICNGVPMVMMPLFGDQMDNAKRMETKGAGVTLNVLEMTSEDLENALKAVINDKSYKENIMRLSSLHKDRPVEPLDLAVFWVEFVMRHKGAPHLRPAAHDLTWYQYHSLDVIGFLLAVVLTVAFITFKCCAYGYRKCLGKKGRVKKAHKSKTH
Procedure, shortened: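 Recombinant human UGT1A1 from baculovirus-infected insect cells (0.125 mg/ml), 30 µM 4-MU, 5 mM UDPGA, 5 mM MgCl2, 50 mM Tris-HCl pH 7.4, DMSO <0.5%. Preincubated 5 min at 37 °C, started with UDPGA, run 120 min, stopped with cold methanol plus internal standard. 4-MU-G measured by LC-MS/MS MRM. Remaining activity vs blank at 50 µM. […] Ki by model fitting. Type from Lineweaver-Burk/Dixon plots.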

[3] = target: T3, recombinant human UGT1A6 (Homo sapiens, UniProt P19224); experiment: Inhibition of recombinant UGT1A6-catalyzed 4-MU glucuronidation; settings: Dixon and Lineweaver-Burk plots
T3 sequence (P19224 27-532): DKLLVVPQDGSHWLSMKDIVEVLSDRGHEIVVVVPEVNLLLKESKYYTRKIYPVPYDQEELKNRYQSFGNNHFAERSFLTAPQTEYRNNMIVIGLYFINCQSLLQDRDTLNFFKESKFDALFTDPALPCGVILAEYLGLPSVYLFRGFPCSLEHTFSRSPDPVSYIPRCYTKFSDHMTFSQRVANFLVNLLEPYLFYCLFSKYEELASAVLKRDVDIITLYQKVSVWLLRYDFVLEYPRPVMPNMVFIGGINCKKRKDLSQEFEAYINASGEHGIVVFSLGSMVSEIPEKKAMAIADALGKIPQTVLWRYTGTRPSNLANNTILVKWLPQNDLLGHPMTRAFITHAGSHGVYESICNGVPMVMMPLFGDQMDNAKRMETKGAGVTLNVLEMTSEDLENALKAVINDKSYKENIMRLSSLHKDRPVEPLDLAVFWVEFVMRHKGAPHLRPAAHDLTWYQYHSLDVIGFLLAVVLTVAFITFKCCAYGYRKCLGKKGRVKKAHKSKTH

[4] = target: T4, recombinant human UGT1A9 (Homo sapiens, UniProt O60656); experiment: Inhibition of recombinant UGT1A9-catalyzed 4-MU glucuronidation
T4 sequence (O60656 26-530): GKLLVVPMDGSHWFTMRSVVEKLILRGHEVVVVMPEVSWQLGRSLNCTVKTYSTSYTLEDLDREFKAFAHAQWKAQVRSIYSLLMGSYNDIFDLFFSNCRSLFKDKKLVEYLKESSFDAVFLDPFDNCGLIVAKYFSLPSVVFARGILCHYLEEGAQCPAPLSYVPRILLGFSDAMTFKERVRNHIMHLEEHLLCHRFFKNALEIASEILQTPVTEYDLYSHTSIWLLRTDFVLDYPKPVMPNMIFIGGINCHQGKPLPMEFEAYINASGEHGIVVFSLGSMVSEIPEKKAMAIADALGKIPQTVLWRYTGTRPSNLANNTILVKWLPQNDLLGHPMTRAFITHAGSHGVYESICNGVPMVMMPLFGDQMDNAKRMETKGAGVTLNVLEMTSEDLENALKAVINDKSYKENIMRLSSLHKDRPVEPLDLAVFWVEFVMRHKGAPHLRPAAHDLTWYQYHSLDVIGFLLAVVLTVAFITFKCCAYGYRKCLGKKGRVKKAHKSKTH
Procedure, shortened: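 UGT1A9 incubations used recombinant human enzyme from baculovirus-insect cells (0.05 mg/ml), 30 µM 4-MU, 5 mM UDPGA, 5 mM MgCl2, 50 mM Tris-HCl pH 7.4, DMSO <0.5%. Preincubated 5 min at 37 °C, UDPGA-started, run 30 min, stopped with cold methanol plus internal standard. 4-MU-G by LC-MS/MS MRM. Remaining activity vs blank at 50 µM. […] Ki and type from model fits and Lineweaver-Burk/Dixon plots.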

O=c1c(O)c(-c2ccc(O)c(O)c2)oc2cc(O)cc(O)c12 [Quercetin, 3,3',4',5,7-pentahydroxyflavone]
IC50 [1]: 10600 nM | Ki ([1]; Inhibitory potential class based on Ki): 1000 to 10000 nM | Ki ([1]; Ki, second plot of Lineweaver-Burk slopes): 1600 nM | IC50 [2]: 7470 nM | Ki ([2]; Inhibitory potential class based on Ki, UGT1A1): 1000 to 10000 nM | Inhibition type ([2]; UGT1A1, Dixon and Lineweaver-Burk plots): non-competitive inhibition | Inhibition type [3]: non-competitive inhibition | IC50 [4]: 2810 nM | Ki [4]: 510 nM | Inhibition type ([4]; UGT1A9, Dixon and Lineweaver-Burk plots): competitive inhibition
